Published values from different studies.
Each line is one published result; the experiments were not run side by side.
Oprd1: Delta-type opioid receptor (Oprd1, Rattus norvegicus, UniProt P33533)
ST14: Suppressor of tumorigenicity 14 protein (ST14, Homo sapiens, UniProt Q9Y5Y6)
CDK2 with cyclin A2: Cyclin-dependent kinase 2, with cyclin A2 (CDK2, Homo sapiens, UniProt P24941)

SMILES	target	observed	action	method	tested at	measurement	value
C[C@H]1c2nc3ccccc3c(-c3ccccc3)c2[C@H]2C[C@@H]1N(Cc1ccccc1)C[C@]2(C)O	Oprd1	ligand displacement	–	radioligand	1 µM	inhibition	0%
N=C(N)NCCC[C@H](NC(=O)[C@@H](NC(=O)[C@H](Cc1cscn1)NC(=O)CCc1ccccc1)C1CC1)C(=O)c1nc2ccccc2s1	ST14	enzyme activity	inhibitor	–	0.1 µM	remaining activity	90%
CC(=O)Nc1c(N)nc(SCC(=O)NN)[nH]c1=O	CDK2 with cyclin A2	enzyme activity	inhibitor	–	5 nM	inhibition	14.6%
COc1cc(-c2cncc3c2CN(C)Cc2cc(N4CCNCC4)ccc2-3)cc(OC)c1OC	Tyrosine-protein kinase Fyn (FYN, Homo sapiens, UniProt P06241)	enzyme activity	inhibitor	–	1 µM	remaining activity	94%
CNC(=O)c1cc(Oc2ccc(NC(=O)Nc3ccc(Cl)c(C(F)(F)F)c3)cc2)ccn1	CDK2 with cyclin A2	enzyme activity	inhibitor	–	10 nM	inhibition	36.7%
CNc1ncc2c(/C=C/C(=O)N3CCC(OC)CC3)nn(Cc3cccc(C(F)(F)F)c3)c2n1	Mitogen-activated protein kinase kinase kinase 14 (MAP3K14, Homo sapiens, UniProt Q99558)	enzyme activity	inhibitor	radiometric	1 µM	remaining activity	105%
C[C@H]1C(=O)/C(=C/c2ccccc2)[C@H]2C[C@@H]1N(Cc1ccccc1)C[C@@]2(C)O	Oprd1	ligand displacement	–	radioligand	1 µM	inhibition	16%
N=C(N)NCCC[C@H](NC(=O)[C@H](Cc1ccc2ccccc2c1)NC(=O)[C@H](Cc1cscn1)NC(=O)CCc1ccccc1)C(=O)c1nc2ccccc2s1	ST14	enzyme activity	inhibitor	–	0.1 µM	remaining activity	8%
CC(=O)Nc1c(N)nc(SCC(=O)N/N=C/c2ccc([N+](=O)[O-])cc2)[nH]c1=O	CDK2 with cyclin A2	enzyme activity	inhibitor	–	20 nM	inhibition	21.3%
N=C(N)NCCC[C@H](NC(=O)C1(NC(=O)[C@H](Cc2cscn2)NC(=O)CCc2ccccc2)CCCC1)C(=O)c1nc2ccccc2s1	ST14	enzyme activity	inhibitor	–	0.1 µM	remaining activity	84%
CC(=O)c1c(C)c2cnc(Nc3ccc(N4CCNCC4)cn3)nc2n(C2CCCC2)c1=O	Cyclin-dependent kinase 2 (CDK2, Homo sapiens, UniProt P24941)	enzyme activity	inhibitor	ADP detection	1 µM	activity vs control	79%
CC(C)C(C)(NC(=O)[C@H](Cc1cscn1)NC(=O)CCc1ccccc1)C(=O)N[C@@H](CCCNC(=N)N)C(=O)c1nc2ccccc2s1 (stereo partly drawn)	ST14	enzyme activity	inhibitor	–	0.1 µM	remaining activity	83%
C=CC(=O)N1CCC(COCC(=O)N2CCN(c3nc(-c4cnc(N)nc4C(F)F)nc(N4CCOC[C@@H]4C)n3)CC2)CC1	ALK tyrosine kinase receptor (ALK, Homo sapiens, UniProt Q9UM73)	binding	–	competition with immobilised ligand	1 µM	remaining binding	72%
N=C(N)NCCC[C@H](NC(=O)[C@H](Cc1cccc(I)c1)NC(=O)[C@H](Cc1cscn1)NC(=O)CCc1ccccc1)C(=O)c1nc2ccccc2s1	ST14	enzyme activity	inhibitor	–	0.1 µM	remaining activity	79%
Cc1cc([C@@H](C)Nc2ccccc2C(=O)O)c2nc(N3CCC(F)(F)CC3)c(C#N)c(=O)n2c1	Serine/threonine-protein kinase pim-1 (PIM1, Homo sapiens, UniProt P11309)	binding	–	competition with immobilised ligand	1 µM	remaining binding	100%
